Laboratory results: the EternaBench riboswitch data

System: MS2 coat protein
Assay: apparent Kd, MS2 coat protein; higher = weaker binding; RNA-MaP array; FMN 200 µM where present
How it was run: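 Designs were transcribed by stalled E. coli RNA polymerase on Illumina sequencing-chip clusters. They were titrated with SNAP-549-labelled MS2 coat protein from 0.7 or 1.5 nM, doubling to 3 µM, in 100 mM Tris-HCl pH 7.5, 80 mM KCl, 4 mM MgCl2, BSA, DTT, yeast tRNA and Tween-20, without and then with constant ligand. The apparent Kd is the median of filtered per-cluster fits after normalisation of green signal to red-channel RNA signal and control-cluster median Fmax.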

[1] = designed as: OFF switch for flavin mononucleotide, no ligand
[2] = ligand present: flavin mononucleotide, designed as: OFF switch for flavin mononucleotide
[3] = designed as: ON switch for flavin mononucleotide, no ligand
[4] = ligand present: flavin mononucleotide, designed as: ON switch for flavin mononucleotide

Sequence | apparent Kd [1] | apparent Kd [2] | apparent Kd [3] | apparent Kd [4]
CGCAGCGCAGGAUAUACAUGAGGAUCACCCAUGUACUGGCUCGGCACAGGGUCUCAAGGUAGAAGGGUGCAAAU | 22.6 nM | 23.1 nM |  | 
CAUACACAUGAGGAUCACCCAUGUGAGGAUAUGCGUACGUUGUCCGUAGGCGACGUGCGCAGAAGGCGCGUGUU | 56.9 nM | 48.3 nM |  | 
CGACCCUGAACGAAAUCAUGCAGUCAGGAUAUACAUGAGGAUCACCCAUGUGCGUACCAACUCGUGUAGAAGGGACUUUCAGGG | 12.7 nM | 33.2 nM |  | 
GGAGAACACAUUAACAUGAGGAUCACCCAUGUCAAAAGACAUGAGGAUAUGGAUCCGAAAAGGAUCCAGAAGGCAUGGUGCUCC |  |  | 511 nM | 26.5 nM
UUUUUGUGAGGAUAUCAGUAGUAGAACAAUAGUACUACUACUGAGAAGGCACAUGAGGAUCACCCAUGUUCUUC | 29 nM | 133 nM |  | 
CCUCGACAUGAGGAUCACCCAUGUAAGGAUAUGUUGACGAGCCAGAAAUGGCUGGUCAACAGAAGGUAUAUGUA | 31.9 nM | 121 nM |  | 
UGUUACUAGUAAGGAUAUACUUGCGAUAAGCUUGUAGAAGGUACAGUCUUUUGUAUAACAUGUUUACAUGAGGAUCACCCAUGU |  |  | 9.71 nM | 8.78 nM
GCUCUAUGCUAGAAGGCGUGAAACAUGAGGAUCACCCAUGUCAGAGAAAUGAGGAUAUAGCAUAGAGCAAAAGACGGAAACGUC |  |  | 11.1 nM | 5.61 nM
GCCUGGACAGAGAAGGGCUACUCCAACCACAUGAGGAUCACCCAUGUUAGCAGGAUAUCUGGCAGGGCAUCCUCAAUUAUUAAA |  |  | 91.6 nM | 19.8 nM
GCAGCGCCUGACAUGAGGAUCACCCAUGUUAGAUUGUUAAGUCAGGAUAUAGUCUAGAAACUAGACUAGAAGGGAUAUGCUGCU |  |  | 15 nM | 8.03 nM
UUACUAUAACAGAAGGCUAGAUAAUAUAUAAAUGGAGGAUAUGUUACAUGAGGAUCACCCAUGUUUCACCCACAUGAGGAUCAC | 16.4 nM | 52.2 nM |  | 
GUGAGUAGUCAGGAUAUGCUGUACAAAAGUACAGCAGAAGGGAUUACAUGAGGAUCACCCAUGUUUUCUUCAUG | 83.5 nM | 564 nM |  | 
AAAACAUGAGGAUCACCCAUGUAAAGAACGGUUAAUAAAUGUGAGGAUAUACUAAAAUUUAGGUAGUAGAAGGCACUGGGUACA |  |  | 24.1 nM | 25.7 nM
AAAAGGCUAGGAUAUACAUGAGGAUCACCCAUGUGUACUGGACAUGCGGUAUGCGGAUGUAGAAGGAGUAUAAA | 23.4 nM | 62.4 nM |  | 
UUAGGAUGUGAAGGAUAUGCCGAGUUAAGCCCAGCAGAAGGUUACAUACCUUUUGAUACAUGAGGAUCACCCAUGUUCUAAGAU |  |  | 41.6 nM | 28.3 nM
UUCUUUCCUCAUGUACAUGAGGAACAUGAGGAUCACCCAUGUAGAAGGAUUUCAAUUAAAUUAAAAUAGGAUAUACAUAUAUUU | 15.8 nM | 16.4 nM |  | 
CAGAAGUCAGGAUAUGCAUGGCGGGACUUGCGUCGUGGCGUGCAGAAGGGACAUGAGGAUCACCCAUGUAAAGG | 174 nM | 300 nM |  | 
AAAGUGUGAGGAUAUUCGUAGUACACGGAGACGUGUAUUACGGAGAAGGCACAUGAGGAUCACCCAUGUUCCUU | 20.4 nM | 143 nM |  | 
UAAAAGCUAGGAUAUACAUGAGGAUCACCCAUGUAAUCUCUCACUUACACGGAGGAUCGUAGAAGGAGCACAAA | 21.7 nM | 55.6 nM |  | 
AUCAAGUGAGGAUAUGAUAAUACAACAAACAAACAUCUACAUCAGAAGGCACAUGAGGAUCACCCAUGUUAAUC | 22.7 nM | 27.1 nM |  | 
GGCGGCGCGGGCCACCGCAGGGCCAGAAGGACAUGAGGAUCACCCAUGUGGCAGAACAGGGCGGUGUAGGAUAUGGCAGGCUCG | 35.5 nM | 76.2 nM |  | 
AAUAUAAGAGCUGGAAAUAACUCAACAUGAGGAUCACCCAUGUAGGAUAUCAGCACGAUAAGUGCUGAGAAGGACAUCCAGCUC | 14.4 nM | 14.6 nM |  | 
UCCACUACUGAGAAGGGAUACAUAUGGUUCUAGUCAGGAUAUCGAUACAGUGCAGCAUGAGGACAUGAGGAUCACCCAUGUAUU |  |  | 54.6 nM | 36.2 nM
ACAAAUGGAGGAUAUACAUGAGGAUCACCCAUGUUUAUCCUACAUAUGUGAUCCUCAUGUAGAAGGCCAUUUGA | 11.4 nM | 10.8 nM |  | 

Sequence | apparent Kd [1] | apparent Kd [2] | apparent Kd [3] | apparent Kd [4]
AUUAUUGACGAAGGAUAUGGAUACAUGAGGAUCACCCAUGUAUAUUUUGUGAUCAUAUUUAUGAUCCAGAAGGUCGUUGUUUAU | 37.3 nM | 113 nM |  | 
ACAAAUGGAGGAUAUACAUGAGGAUCACCCAUGUAUAUCCUACAUGUGUGAUAAUAAUGUAGAAGGCCAUUUGA | 13.7 nM | 12 nM |  | 
ACUGACAUGAGGAUCACCCAUGUCUUGGAUAGGCCAAAUUCACAGGAUAUGCAUGAGGAAAGAGUGCAGAAGGGUGAUGCAAUG |  |  | 43.6 nM | 23.9 nM
UUAAGUCAUGUAGGAUAUCCGAUGCGAAGCGUUGGAGAAGGACAUGAGGAUCACCCAUGUUCUAGCGUCUGAGUACAGAUGCAA | 27 nM | 76 nM |  | 
CUUUUGUGAGGAUAUUAGUAGUAAAUAAAUAAAAUUACUACUGAGAAGGCACAUGAGGAUCACCCAUGUUCUUC | 19.4 nM | 93.8 nM |  | 
UAUUUAAUCAUAGGAUAUAGUGUGUAAUUUGGACUAGAAGGAUGAAACAUGAGGAUCACCCAUGUGGUAAAUGGGAUACAUUCC |  |  | 73.5 nM | 94.5 nM
UAUAUAUAGUAAGGAUAUGUAAUUAUUUUAUCAACAGAAGGUACUGACAUGAGGAUCACCCAUGUUUUAGUGUGGGCAUGUAGA | 87.9 nM | 111 nM |  | 
AGUUAAUAUCGAGGAUAUCUCAUGGAGACAUGAGGAUCACCCAUGUGAAUGGGAGAAGGCGAUAUUAACAGCAUGUUACAUGCA |  |  | 284 nM | 21.2 nM
GCUAUUGAUGUAGGAUAUGAUAUAGAAACUAUGUCAGAAGGACAUGAGGAUCACCCAUGUCAAUGGAUGGAGAGAAGAGAUGGC | 28 nM | 30.7 nM |  | 
AUGUAGUACGUAGGAUAUCAAUGAGGAUCACCCUGAGAAGGACGUGAGGACAUGAGGAUCACCCAUGUGGAUCACCCAUGUCAU | 173 nM | 142 nM |  | 
GCAUAUGUCGUCUACAUGAGGAUCACCCAUGUUGAUAAACAUGAGGAUAUUGAUAAGAAUUGUAUCGAGAAGGUAUGUAGGUGC |  |  | 258 nM | 347 nM
GGAUCCUGGGUCAGGAUAUGCUGACAGCUUUGUCAGCAGAAGGGACAUGAGGAUCACCCAUGUGCUCGGUUUUG | 10.1 nM | 18.1 nM |  | 
AGAUCACAUGAGGAUCACCCAUGUGAGGAUAUGAUACUAUGUACUUCGGUACAUAGUAUCAGAAGGCAUGUGGA | 56.7 nM | 109 nM |  | 
UUAUUAUGUGUAGGAUAUGCAUAUCAUUAUUAUGCAGAAGGACAUGAGGAUCACCCAUGUAUAUUAUUAUUAUAUAUUAUAUAU | 15.3 nM | 16.6 nM |  | 
GCACUGGAUGUAGGAUAUCAGGACGAUAAGUCCUGAGAAGGACAUGAGGAUCACCCAUGUAAUAACUCCCAGUGCUAUAAUAUA | 16.4 nM | 20.1 nM |  | 
CAGCUGAAUGUGAGGAUAUCUAGAGCUGCGGCUCUAGAGAAGGCACAUGAGGAUCACCCAUGUCUCAACAGCUG | 40.7 nM | 294 nM |  | 
ACCGAACAUGAGGAUCACCCAUGUGAGGAUAUAGACGCGUAUUUAACGCGUAACAAAACUAGAAGGCACUGGGC | 27.2 nM | 16.1 nM |  | 
AAAAAACAUGAGGAUCACCCAUGUGAGGAUAUCAAAUAAAGGCACAUGAGAAGGCAUAUGAGAAGGCACAUGAA | 99.3 nM | 156 nM |  | 
GGAUGACAUAGUCAUCCUUAACGAACAUGAGGAUCACCCAUGUAGGAUAUGCUACUCAACGAGUAGCAGAAGGACAUGUGUCUU | 26.5 nM | 142 nM |  | 
AAUUAUUUUUGAGGAUAUUGUGGUGAAACACCACAAGAAGGCAAGAUACACAUGAGGAUCACCCAUGUGAGCCUGAUGCUUAUG | 17.1 nM | 21.3 nM |  | 
GUAGCAUACCGAGGAUAUUCAGGGCAUAAAUAAACAUGAGGAUCACCCAUGUGGCGAAAGCCUAGGGAGAAGGCGGAAUGCUAC |  |  | 18.5 nM | 15.3 nM
CUUCGUAUAGAGGAUAUAGGAUACGAAAGUGUCCUAGAAGGCUGUACAUGAGGAUCACCCAUGUACUUCAGAUC | 13.2 nM | 16.4 nM |  | 
UGGUGUGAAGGAUAUACAUGAGGAUCACCCAUGUAUGAGGUGUGUGUUGAGGUGGAGGGUAGAAGGUCAGGUGG | 30.1 nM | 30.6 nM |  | 
UUUGCAACAUGAGGAUCACCCAUGUAGGAUAUCGCUAUUGUAAUCAUGAAACAUGAUUACAAUAGCGAGAAGGACAUAUGCGGG | 44.4 nM | 35 nM |  | 
